According to ChEMBL document CHEMBL1149123, “Antineoplastic agents. 499. Synthesis of hystatin 2 and related 1H-benzo[de][1,6]-naphthyridinium salts from aaptamine” (J Med Chem, 2004):
The source made the active and inactive calls. The rule behind the calls is not given here.

Legend:
[1] = biological target: Protein kinase C alpha type (Homo sapiens) (UniProt P17252); assay: Inhibition of PKC alpha at […]; details: concentration not given here
Outline: (§1)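 PKC alpha ligand binding, measured as inhibition of [20-³H]phorbol 12,13-dibutyrate binding at a single compound concentration of […]. Triplicate measurements in single or triplicate experiments, depending on compound. Reported as percent inhibition, mean ± SEM.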

P388 = assay: Inhibition of murine leukemia P388 cell proliferation; type: functional; details: Mus musculus, read-out: ED50 (the source's name)
KM-20L2 = assay: Inhibition of colon KM20L2 cell proliferation; type: functional; details: Homo sapiens, read-out: ED50 (the source's name)
DU-145 = assay: Inhibition of prostate DU-145 cell proliferation; type: functional; details: Homo sapiens, read-out: ED50 (the source's name)
SF-268 = assay: Inhibition of CNS SF-268 cell proliferation; type: functional; details: Homo sapiens, read-out: ED50 (the source's name)
NCI-H460 = assay: Inhibition of lung NCI-H460 cell proliferation; type: functional; details: Homo sapiens, read-out: ED50 (the source's name)
BXPC-3 = assay: Inhibition of pancreatic BXPC-3 cell proliferation; type: functional; details: Homo sapiens, read-out: ED50 (the source's name)
MCF7 = assay: Inhibition of breast MCF-7 cell proliferation; type: functional; details: Homo sapiens, read-out: ED50 (the source's name)
Cryptococcus neoformans = assay: Antimicrobial activity against Cryptococcus neoformans; No inhibition at 64 ug/mL; type: functional, organism-based
Escherichia coli = assay: Antimicrobial activity against Escherichia coli; No inhibition at 64 ug/mL; type: functional
Micrococcus luteus [2] = assay: Antimicrobial activity against Micrococcus luteus; 8-16; type: functional
Staphylococcus aureus = assay: Antimicrobial activity against Staphylococcus aureus; No inhibition at 64 ug/mL; type: functional, organism-based
Candida albicans = assay: Antimicrobial activity against Candida albicans; No inhibition at 64 ug/mL; type: functional, organism-based
[3] = biological target: Protein kinase C alpha type (Homo sapiens) (UniProt P17252); assay: Displacement of [20-3H]-phorbol 12,13-dibutyrate from protein kinase C alpha at […]; details: concentration not given here; outline: as §1
[4] = tested on: Stenotrophomonas maltophilia; assay: Antimicrobial activity against Stenotrophomonas maltophilia; No inhibition at 64 ug/mL; type: functional, organism-based
Neisseria gonorrhoeae [5] = assay: Antimicrobial activity against Neisseria gonorrhoeae; No inhibition at 64 ug/mL; type: functional
Streptococcus pneumoniae [6] = assay: Antimicrobial activity against Streptococcus pneumoniae; No inhibition at 64 ug/mL; type: functional
Enterococcus faecalis = assay: Antimicrobial activity against Enterococcus faecali; No inhibition at 64 ug/mL; type: functional
Enterobacter cloacae = assay: Antimicrobial activity against Enterobacter cloacae; No inhibition at 64 ug/mL; type: functional, organism-based
Micrococcus luteus [7] = assay: Antimicrobial activity against Micrococcus luteus; type: functional
Streptococcus pneumoniae [8] = assay: Antimicrobial activity against Streptococcus pneumoniae; type: functional
Neisseria gonorrhoeae [9] = assay: Antimicrobial activity against Neisseria gonorrhoeae; type: functional
Micrococcus luteus [10] = assay: Antimicrobial activity against Micrococcus luteus; No inhibition at 64 ug/mL; type: functional, organism-based
[11] = Effect on tubulin assembly was determined; type: functional
Outline: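 Tubulin assembly tested in vitro, top concentration […].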

[12] = biological target: Protein kinase C alpha type (Homo sapiens) (UniProt P17252); assay: Inhibition of PKC alpha
Outline: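 Competition with [20-³H]phorbol 12,13-dibutyrate binding to PKC alpha. Full dose–response curves of binding inhibition were determined.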

Micrococcus luteus [13] = assay: Antimicrobial activity against Micrococcus luteus; 0.5-2; type: functional
[14] = tested on: Mycobacterium tuberculosis; assay: Antimicrobial activity against Mycobacterium tuberculosis at 6.25 ug/mL; type: functional

Compound: COc1cc2c3c(cc[n+](C)c3c1OC)N(C)C=C2.[I-]
- inhibition [1]: < 6%
- EC50 (P388): 3.89 µg/mL
- EC50 (KM-20L2): 6.1 µg/mL
- EC50 (DU-145): 3.5 µg/mL
- EC50 (SF-268): 0.69 µg/mL
- EC50 (NCI-H460): > 10 µg/mL
- EC50 (BXPC-3): 7.1 µg/mL
- EC50 (MCF7): 4.9 µg/mL

Compound: COc1ccc(C[n+]2ccc3c4c(cc(OC)c(OC)c42)C=CN3Cc2cc(OC)c(OC)c(OC)c2)cc1O.[Br-]
- Activity (Cryptococcus neoformans): inactive
- Activity (Escherichia coli): inactive
- inhibition [1]: 43.2%
- Activity (Micrococcus luteus [2]): 16 µg/mL
- EC50 (P388): > 10 µg/mL
- Activity (Staphylococcus aureus): inactive
- Activity (Candida albicans): inactive
- EC50 (KM-20L2): > 10 µg/mL
- inhibition [3]: 16%
- Activity [4]: inactive
- Activity (Neisseria gonorrhoeae [5]): inactive
- EC50 (DU-145): > 10 µg/mL
- EC50 (SF-268): > 10 µg/mL
- EC50 (NCI-H460): > 10 µg/mL
- Activity (Streptococcus pneumoniae [6]): inactive
- EC50 (BXPC-3): > 10 µg/mL
- Activity (Enterococcus faecalis): inactive
- Activity (Enterobacter cloacae): inactive
- EC50 (MCF7): > 10 µg/mL

Compound: COc1ccc(CN2C=Cc3cc(OC)c(OC)c4nccc2c34)cc1.Cl
- Activity (Cryptococcus neoformans): inactive
- Activity (Escherichia coli): inactive
- inhibition [1]: < 6%
- EC50 (P388): 2.19 µg/mL
- Activity (Staphylococcus aureus): inactive
- Activity (Candida albicans): inactive
- Activity (Micrococcus luteus [7]): 64 µg/mL
- EC50 (KM-20L2): 3.9 µg/mL
- inhibition [3]: 9.2%
- Activity [4]: inactive
- EC50 (DU-145): 3.1 µg/mL
- EC50 (SF-268): 8.2 µg/mL
- EC50 (NCI-H460): 5.1 µg/mL
- Activity (Streptococcus pneumoniae [8]): 64 µg/mL
- EC50 (BXPC-3): 4.2 µg/mL
- Activity (Neisseria gonorrhoeae [9]): 64 µg/mL
- Activity (Enterococcus faecalis): inactive
- Activity (Enterobacter cloacae): inactive
- EC50 (MCF7): 8 µg/mL

Compound: COc1cc2c3c(ccnc3c1OC)N(Cc1ccccc1)C=C2.Cl
- Activity (Micrococcus luteus [10]): inactive
- Activity (Cryptococcus neoformans): inactive
- Activity (Escherichia coli): inactive
- inhibition [1]: < 6%
- EC50 (P388): 1.64 µg/mL
- Activity (Staphylococcus aureus): inactive
- Activity (Candida albicans): inactive
- EC50 (KM-20L2): 2.2 µg/mL
- inhibition [3]: 6.4%
- Activity [4]: inactive
- EC50 (DU-145): 4.4 µg/mL
- EC50 (SF-268): > 10 µg/mL
- EC50 (NCI-H460): 4.9 µg/mL
- Activity (Streptococcus pneumoniae [8]): 64 µg/mL
- EC50 (BXPC-3): 4.3 µg/mL
- Activity (Neisseria gonorrhoeae [9]): 64 µg/mL
- Activity (Enterococcus faecalis): inactive
- Activity (Enterobacter cloacae): inactive
- EC50 (MCF7): > 10 µg/mL

Compound: COc1cc2ccnc3c2c(c1O)N(C)C=C3 [ISOAAPTAMINE]
- IC50 [11]: 31 µM

Compound: COc1cc(CN2C=Cc3cc(OC)c(OC)c4nccc2c34)cc(OC)c1OC.Cl
- Activity (Micrococcus luteus [10]): inactive
- Activity (Cryptococcus neoformans): inactive
- Activity (Escherichia coli): inactive
- inhibition [1]: < 6%
- EC50 (P388): 4.64 µg/mL
- Activity (Staphylococcus aureus): inactive
- Activity (Candida albicans): inactive
- EC50 (KM-20L2): 3.4 µg/mL
- Activity [4]: inactive
- EC50 (DU-145): > 10 µg/mL
- EC50 (SF-268): > 10 µg/mL
- EC50 (NCI-H460): > 10 µg/mL
- Activity (Streptococcus pneumoniae [6]): inactive
- EC50 (BXPC-3): > 10 µg/mL
- Activity (Neisseria gonorrhoeae [9]): 64 µg/mL
- Activity (Enterococcus faecalis): inactive
- Activity (Enterobacter cloacae): inactive
- EC50 (MCF7): > 10 µg/mL

Compound: COc1cc2c3c(ccnc3c1OC)N(C)C=C2
- inhibition [1]: < 6%
- EC50 (P388): > 10 µg/mL
- EC50 (KM-20L2): > 10 µg/mL
- EC50 (DU-145): > 10 µg/mL
- EC50 (SF-268): > 10 µg/mL
- EC50 (NCI-H460): > 10 µg/mL
- EC50 (BXPC-3): > 10 µg/mL
- EC50 (MCF7): > 10 µg/mL

Compound: COc1cc2c3c(cc[n+](Cc4ccccc4)c3c1OC)N(Cc1ccccc1)C=C2.[Cl-]
- Activity (Cryptococcus neoformans): inactive
- Activity (Escherichia coli): 8 µg/mL
- ID50 [12]: 20.8 µM
- inhibition [1]: 71.1%
- EC50 (P388): 0.234 µg/mL
- Activity (Staphylococcus aureus): inactive
- Activity (Candida albicans): inactive
- Activity (Micrococcus luteus [13]): 2 µg/mL
- EC50 (KM-20L2): 0.055 µg/mL
- inhibition [3]: 11.8%
- Activity [4]: inactive
- Activity (Neisseria gonorrhoeae [5]): 0.25 µg/mL
- EC50 (DU-145): 0.036 µg/mL
- EC50 (SF-268): 0.064 µg/mL
- EC50 (NCI-H460): 0.26 µg/mL
- Activity (Streptococcus pneumoniae [6]): 32 µg/mL
- EC50 (BXPC-3): 0.061 µg/mL
- inhibition at 6.25 µg/mL [14]: 98%
- Activity (Enterococcus faecalis): 32 µg/mL
- Activity (Enterobacter cloacae): inactive
- EC50 (MCF7): 0.27 µg/mL
